Results published in ChEMBL document CHEMBL1158487, “Small molecule chloropyramine hydrochloride (C4) targets the binding site of focal adhesion kinase and vascular endothelial growth factor receptor 3 and suppresses breast cancer growth in vivo” (J Med Chem, 2009).
Active and inactive are the calls of the source. The calls are words filed in the database; no cut-off is given here.

Columns and labels:
[1] = target: Vascular endothelial growth factor receptor 3 (Homo sapiens) (UniProt P35916); assay: Inhibition of VEGFR3 phosphorylation in human BT474 cells assessed as complete dephosphorylation at Tyr1063/1068 activation loop at 1 to 10 uM by Western blotting; assay type: cell-based; settings: BT-474, TDE = time-dependent effect
Method in brief: (§1)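 BT474 cells were exposed for 24 h to increasing doses (1 and 10 µM). Western blots of lysates were probed with a phospho-specific VEGFR-3 antibody for Tyr1063/1068 in the kinase activation loop.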

[2] = system: BT-474; assay: Cytotoxicity against human BT474 cells after 72 hrs by MTS assay; assay type: functional, cell-based; settings: BT-474, 72 h
Method in brief: (§2)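 MTS viability assay, read as mitochondrial dehydrogenase activity of metabolically active cells. Cells were seeded at 5.0 × 10^3 per well and attached overnight. Fresh medium with or without compound was added, followed by 72 h exposure at increasing concentrations. Error shown as ±SEM.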

[3] = system: MCF7; assay: Decrease in colocalization of FAK-VEGFR3 complex in human MCF7 cells expressing VEGFR3 at 10 uM after 24 hrs by confocal microscopy; assay type: functional; parameters: scale not given: the % may be the effect or the level left
Method in brief: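 Cells were treated for 24 h with DMSO or 10 µM compound, then dual-immunostained for FAK (Alexa Fluor 488) together with VEGFR-3 or paxillin (Alexa Fluor 546). Confocal microscopy with scatter-plot analysis gave the percentage of colocalized molecules.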

[4] = target: Vascular endothelial growth factor receptor 3 (Homo sapiens) (UniProt P35916); assay: Inhibition of VEGFR3 phosphorylation in human BT474 cells assessed as partial dephosphorylation at Tyr1063/1068 activation loop at 1 to 10 uM by Western blotting; assay type: cell-based; settings: BT-474, TDE = time-dependent effect
[5] = system: MCF7; assay: Antitumor activity against human MCF7 cells expressing VEGFR3 xenografted in nude-foxn1nu mouse assessed as reduction in tumor growth at 60 mg/kg, ip qd administered day after injection of cells after 21 days relative to control; assay type: functional; parameters: scale not given: the % may be the effect or the level left; settings: route intraperitoneal
Method in brief: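 Female 5–6-week hsd:athymic nude-foxn1nu mice (5 per group) were given 2–5 × 10^6 MCF7-VEGFR-3 cells per 200 µl subcutaneously in the right flank. From the next day they received 60 mg/kg ip once daily or PBS vehicle for 21 days. Tumours were measured thrice weekly (volume = length × width² × 0.5), then excised and weighed at sacrifice.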

[6] = system: COLO 205; assay: Cytotoxicity against human COLO205 cells assessed as cell viability after 72 hrs by MTS assay; assay type: functional, cell-based; settings: COLO 205, 72 h; method in brief: as §2
[7] = system: BT-474; assay: Induction of apoptosis in human BT474 cells at 10 uM by TUNEL assay; assay type: functional
[8] = Cytotoxicity against human MCF10A cells assessed as cell viability at 0.1 to 10 uM by MTS assay; assay type: cell-based; settings: mcf-10a
Method in brief: (§3)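 MTS cell survival assay. Cells were plated at 5.0 × 10^3 per well and allowed to attach overnight, then given fresh medium with or without compound for the designated time. Absorbance was read per the kit protocol. Mean ± SEM of three or more independent experiments.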

[9] = system: BT-474; assay: Antiproliferative activity against human BT474 cells after 48 hrs by BrdU incorporation assay; assay type: functional, cell-based
Method in brief: (§4)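 Cells plated at 2.5 × 10^3 per well and allowed to attach overnight. Fresh growth medium with or without compound was added along with BrdU labelling reagent, and cells were incubated for the set time. BrdU incorporation was then read with a kit per the manufacturer. Data are mean ± SEM of three or more independent experiments, compared by two-tailed Student's t test.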

[10] = system: BT-474; assay: Cytotoxicity against human BT474 cells assessed as cell viability at 0.1 to 10 uM by MTS assay; assay type: functional, cell-based; method in brief: as §3
[11] = system: MCF7; assay: Induction of apoptosis in human MCF7 cells expressing VEGFR3 assessed as PARP degradation after 48 hrs; assay type: functional, cell-based
[12] = target: Focal adhesion kinase 1 (Homo sapiens) (UniProt Q05397); assay: Inhibition of FAK phosphorylation in human BT474 cells assessed as partial dephosphorylation at 1 uM after 24 hrs by Western blotting; assay type: cell-based; settings: BT-474
[13] = system: BT-474; assay: Cytotoxicity against human BT474 cells assessed as reduction in viability at 1 uM after 48 hrs by MTS assay; assay type: functional
Method in brief: (§5)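 Viability measured by MTS after 48 h exposure. Cells were seeded at 5.0 × 10^3 per well and attached overnight before compound-containing medium was added. BT474 is a […] subclone grown in RPMI-1640 with 10% FBS and 250 µg/ml insulin. MCF7 stable clones carried either empty pcDNA3 or VEGFR-3. Mean ± SEM, ≥3 experiments, two-tailed t test.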

[14] = target: Vascular endothelial growth factor receptor 3 (Homo sapiens) (UniProt P35916); assay: Inhibition of VEGFR3 phosphorylation in human MCF7 cells expressing VEGFR3 assessed as complete dephosphorylation at Tyr1063/1068 activation loop at 1 to 10 uM by Western blotting; assay type: cell-based; settings: TDE = time-dependent effect
[15] = system: MCF7; assay: Cytotoxicity against human MCF7 cells expressing VEGFR3 assessed as cell viability at 10 uM after 48 hrs by MTS assay; assay type: functional; method in brief: as §5
[16] = system: BT-474; assay: Antitumor activity against human BT474 cells xenografted in nude-foxn1nu mouse assessed as reduction in tumor growth at 10 mg/kg, ip qd administered day after injection of cells after 14 days relative to control; assay type: functional; parameters: scale not given: the % may be the effect or the level left; settings: route intraperitoneal
Method in brief: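 Female 5–6-week hsd:athymic nude-foxn1nu mice (5 per group) received 2–5 × 10^6 BT474 cells per 200 µl subcutaneously in the right flank. Dosing at 10 mg/kg ip once daily began the next day. Tumours were measured thrice weekly, with volume = length × width² × 0.5. The study ended at 14 days against a vehicle group.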

[17] = system: MCF7; assay: Antiproliferative activity against human MCF7 cells expressing VEGFR3 at 0.1 to 10 uM by BrdU incorporation assay; assay type: functional, cell-based; settings: TDE = time-dependent effect; method in brief: as §4
[18] = target: Vascular endothelial growth factor receptor 3 (Homo sapiens) (UniProt P35916); assay: Inhibition of VEGFR3 phosphorylation in human BT474 cells assessed as complete dephosphorylation at Tyr1063/1068 activation loop at 10 uM by Western blotting; assay type: cell-based; settings: BT-474; method in brief: as §1
[19] = target: Vascular endothelial growth factor receptor 3 (Homo sapiens) (UniProt P35916); assay: Inhibition of VEGFR3 phosphorylation in human MCF7 cells expressing VEGFR3 assessed as complete dephosphorylation at Tyr1063/1068 activation loop at 10 uM by Western blotting; assay type: cell-based
[20] = system: BT-474; assay: Cytotoxicity against human BT474 cells assessed as cell viability at 100 uM by MTS assay; assay type: functional, cell-based; method in brief: as §3
[21] = system: MCF7; assay: Antitumor activity against human MCF7 cells expressing VEGFR3 xenografted in nude-foxn1nu mouse assessed as reduction in tumor growth at 30 mg/kg after 21 days relative to control; assay type: functional, organism-based; parameters: dose 30 mg/kg
[22] = target: Focal adhesion kinase 1 (Homo sapiens) (UniProt Q05397); assay: Inhibition of FAK phosphorylation in human MCF7 cells expressing VEGFR3 cells assessed as decrease in total phosphorylation at 10 uM after 24 hrs by immunoprecipitation technique; assay type: cell-based
Method in brief: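 MCF7-VEGFR-3 and BT474 cells were treated for 24 h at 10 µM or 1 µM. FAK was immunoprecipitated and blotted with anti-phosphotyrosine antibody 4G10 to assess total FAK tyrosine phosphorylation.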

[23] = system: MCF7; assay: Induction of apoptosis in human MCF7 cells assessed as PARP degradation after 48 hrs; assay type: functional, cell-based
[24] = system: MCF7; assay: Induction of apoptosis in human MCF7 cells at 10 uM after 48 hrs by TUNEL assay; assay type: functional
[25] = system: MCF7; assay: Induction of apoptosis in human MCF7 cells expressing VEGFR3 at 10 uM after 48 hrs by TUNEL assay; assay type: functional
[26] = system: BT-474; assay: Relocalization of FAK-VEGFR3 complex from cytoplasm to nucleus in human BT474 cells at 10 uM after 24 hrs by confocal microscopy; assay type: functional, cell-based
Method in brief: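 BT474 cells given DMSO or 10 µM compound for 24 h, dual-immunostained for FAK (Alexa Fluor 488) and VEGFR-3 (Alexa Fluor 546), imaged by confocal microscopy; percentage of colocalized FAK/VEGFR-3 molecules derived by scatter-plot analysis.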

[27] = system: A-375; assay: Cytotoxicity against human A375 cells after 72 hrs by MTS assay; assay type: functional, cell-based; settings: A-375, 72 h; method in brief: as §2
[28] = target: Vascular endothelial growth factor receptor 3 (Homo sapiens) (UniProt P35916); assay: Inhibition of VEGFR3 phosphorylation in human BT474 cells assessed as partial dephosphorylation at Tyr1063/1068 activation loop after 24 hrs by Western blotting; assay type: cell-based; settings: BT-474; method in brief: as §1

Chain of Vascular endothelial growth factor receptor 3 (Homo sapiens) (P35916 whole entry): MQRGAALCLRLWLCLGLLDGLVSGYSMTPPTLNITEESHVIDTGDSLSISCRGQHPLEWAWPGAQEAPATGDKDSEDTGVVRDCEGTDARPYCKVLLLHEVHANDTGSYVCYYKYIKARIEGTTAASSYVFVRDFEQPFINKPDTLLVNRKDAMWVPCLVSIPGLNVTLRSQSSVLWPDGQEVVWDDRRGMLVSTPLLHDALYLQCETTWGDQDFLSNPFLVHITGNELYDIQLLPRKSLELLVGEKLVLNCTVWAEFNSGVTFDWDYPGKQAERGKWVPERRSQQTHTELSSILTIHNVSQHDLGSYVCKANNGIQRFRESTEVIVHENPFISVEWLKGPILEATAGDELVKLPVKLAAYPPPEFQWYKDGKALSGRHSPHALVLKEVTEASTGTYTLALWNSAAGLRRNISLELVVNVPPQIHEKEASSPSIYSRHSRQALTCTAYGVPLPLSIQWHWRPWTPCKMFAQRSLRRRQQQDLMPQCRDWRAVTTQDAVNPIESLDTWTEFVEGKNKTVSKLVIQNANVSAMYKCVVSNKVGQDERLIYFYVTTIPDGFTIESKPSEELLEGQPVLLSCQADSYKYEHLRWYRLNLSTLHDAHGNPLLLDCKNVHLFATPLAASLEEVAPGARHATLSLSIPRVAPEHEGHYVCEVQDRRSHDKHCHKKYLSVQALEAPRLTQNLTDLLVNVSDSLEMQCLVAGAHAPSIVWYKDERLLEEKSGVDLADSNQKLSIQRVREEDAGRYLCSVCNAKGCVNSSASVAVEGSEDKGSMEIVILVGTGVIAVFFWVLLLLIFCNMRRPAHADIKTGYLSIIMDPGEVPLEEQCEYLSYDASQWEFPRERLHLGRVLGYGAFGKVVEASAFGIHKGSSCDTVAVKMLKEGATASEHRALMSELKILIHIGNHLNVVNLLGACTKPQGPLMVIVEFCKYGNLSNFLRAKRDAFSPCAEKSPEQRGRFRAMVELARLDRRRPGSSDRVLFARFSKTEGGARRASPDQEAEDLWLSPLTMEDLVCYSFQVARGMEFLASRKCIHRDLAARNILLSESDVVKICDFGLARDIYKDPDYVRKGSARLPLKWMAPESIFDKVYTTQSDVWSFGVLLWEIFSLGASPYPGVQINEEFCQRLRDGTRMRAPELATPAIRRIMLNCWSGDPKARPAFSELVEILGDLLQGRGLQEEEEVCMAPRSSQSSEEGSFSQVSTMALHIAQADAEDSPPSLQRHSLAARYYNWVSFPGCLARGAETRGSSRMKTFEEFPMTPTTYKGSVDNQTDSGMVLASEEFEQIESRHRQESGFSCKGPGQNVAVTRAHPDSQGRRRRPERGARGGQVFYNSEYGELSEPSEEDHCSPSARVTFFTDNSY
Chain of Focal adhesion kinase 1 (Homo sapiens) (Q05397 2-1052 limits assumed): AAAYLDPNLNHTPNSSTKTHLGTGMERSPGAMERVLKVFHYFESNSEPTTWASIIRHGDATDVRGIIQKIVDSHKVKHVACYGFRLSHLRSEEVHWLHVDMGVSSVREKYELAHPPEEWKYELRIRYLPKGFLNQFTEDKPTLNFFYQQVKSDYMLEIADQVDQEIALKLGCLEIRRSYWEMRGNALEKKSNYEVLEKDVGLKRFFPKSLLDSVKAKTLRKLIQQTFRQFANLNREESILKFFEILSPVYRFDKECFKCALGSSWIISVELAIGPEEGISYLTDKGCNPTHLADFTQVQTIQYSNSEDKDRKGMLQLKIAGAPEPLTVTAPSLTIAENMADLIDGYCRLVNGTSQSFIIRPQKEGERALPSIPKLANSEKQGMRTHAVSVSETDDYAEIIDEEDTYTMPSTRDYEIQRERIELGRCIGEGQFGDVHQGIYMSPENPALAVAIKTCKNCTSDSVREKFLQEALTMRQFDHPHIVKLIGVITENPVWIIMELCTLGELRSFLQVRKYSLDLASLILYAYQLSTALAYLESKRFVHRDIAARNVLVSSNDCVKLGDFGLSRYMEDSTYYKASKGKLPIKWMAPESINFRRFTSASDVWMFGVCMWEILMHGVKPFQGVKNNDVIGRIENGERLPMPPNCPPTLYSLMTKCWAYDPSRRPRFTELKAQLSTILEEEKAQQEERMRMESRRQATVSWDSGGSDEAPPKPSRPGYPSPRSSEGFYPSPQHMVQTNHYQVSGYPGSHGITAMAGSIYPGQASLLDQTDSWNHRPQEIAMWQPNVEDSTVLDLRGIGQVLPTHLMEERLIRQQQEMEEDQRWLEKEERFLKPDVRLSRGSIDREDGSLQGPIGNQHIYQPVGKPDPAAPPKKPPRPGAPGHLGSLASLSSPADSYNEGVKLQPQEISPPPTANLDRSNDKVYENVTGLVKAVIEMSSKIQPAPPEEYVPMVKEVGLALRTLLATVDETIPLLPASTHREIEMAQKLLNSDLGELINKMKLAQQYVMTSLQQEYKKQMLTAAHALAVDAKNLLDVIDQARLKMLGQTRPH

Activity [1]: tde
Activity [4]: tde
Activity [12]: Active
Activity [14]: tde
Activity [18]: Active
Activity [19]: Active
Activity [22]: Active
Activity [28]: Dose-dependent effect
Compound: CN(C)CCN(Cc1ccc(Cl)cc1)c1ccccn1.Cl [CHLORPYRAMIN HYDROCHLORIDE]
IC50 [2]: 1000 nM
Activity [3]: 29%
Activity [5]: 20%
IC50 [6]: 1000 nM
Activity [7]: 60%
Activity [8]: Active
Activity [9]: Dose-dependent effect
Activity [10]: Active
Activity [11]: Dose-dependent effect
Activity [13]: 40%
fold change (FC) [15]: 2
Activity [16]: 20%
Activity [17]: tde
Activity [20]: Active
Activity [21]: inactive
Activity [23]: Dose-dependent effect
Activity [24]: 18%
Activity [25]: 76%
Activity [26]: Active
IC50 [27]: 1000 nM
